# Measurements reported in ChEMBL document CHEMBL4321820, “Identification and Optimization of Mechanism-Based Fluoroallylamine Inhibitors of Lysyl Oxidase-like 2/3” (J Med Chem, 2019).
# The source made the active and inactive calls. The calls are words filed in the database; no cut-off is given here.
# Experiments:
# Mus musculus [1] = experiment: Increase in plasma ALT level in CCl4-induced BALB/c mouse model of liver fibrosis at 2 mg/ml, po administered every 2 day for 6 weeks; format: ADME, organism-based; conditions: in vivo
# Procedure, shortened: (§1)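 Female BALB/c mice given CCl4 i.p. (1 mL/kg of 25% CCl4 in olive oil) twice weekly for 6 weeks, killed 48 h after the last dose. The 2 mg/mL treatment was given in drinking water ad libitum, changed every second day, for 6 weeks (n=15). ALT and AST were measured in plasma.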
# Mus musculus [2] = experiment: Antifibrotic activity in CCl4-induced BALB/c mouse model of liver fibrosis assessed as liver fibrosis area at 2 mg/ml, po administered every 2 day for 6 weeks by picro-sirius red staining based microscopy; format: functional, organism-based
# Procedure, shortened: (§2)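 Female BALB/c mice given CCl4 i.p. (1 mL/kg of 25% CCl4 in olive oil) twice weekly for 6 weeks, killed 48 h after the last dose. The 2 mg/mL treatment was given in drinking water ad libitum, changed every second day, for 6 weeks (n=15). One liver lobe was formalin-fixed and stained for Picro Sirius Red or α-SMA. Slides were scanned at 20X. Fibrotic area is given as % of total liver area, mean ± SEM. One-way ANOVA with Dunnett's test vs CCl4 + vehicle.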
# Mus musculus [3] = experiment: Increase in plasma AST level in CCl4-induced BALB/c mouse model of liver fibrosis at 2 mg/ml, po administered every 2 day for 6 weeks; format: ADME, organism-based; conditions: in vivo; procedure, shortened: as §1
# Protein-lysine 6-oxidase = target: T1, Protein-lysine 6-oxidase (Bos taurus, UniProt P33072); experiment: Inhibition of LOX in bovine aorta using putrescine as substrate preincubated with enzyme for 30 mins followed by substrate addition and measured every 2.5 mins for 30 mins by Amplex-Red oxidation assay; format: tissue-based; conditions: read-out: pIC50 (converted)
# T1 sequence (P33072 whole entry): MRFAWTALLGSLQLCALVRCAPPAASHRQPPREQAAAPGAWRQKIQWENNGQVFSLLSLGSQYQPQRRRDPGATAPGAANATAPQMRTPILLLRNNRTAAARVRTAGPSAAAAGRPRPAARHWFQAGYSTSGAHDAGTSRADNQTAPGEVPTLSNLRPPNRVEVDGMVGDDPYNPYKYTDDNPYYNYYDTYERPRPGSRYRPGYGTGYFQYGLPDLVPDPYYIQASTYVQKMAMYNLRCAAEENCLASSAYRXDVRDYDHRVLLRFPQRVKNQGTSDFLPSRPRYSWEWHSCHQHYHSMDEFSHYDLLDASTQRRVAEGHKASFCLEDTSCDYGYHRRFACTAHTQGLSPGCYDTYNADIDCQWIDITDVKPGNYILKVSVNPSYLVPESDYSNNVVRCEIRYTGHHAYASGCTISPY
# Procedure, shortened: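 LOX extracted from calf aorta after PBS washing with 4 M urea/50 mM borate pH 8.2, concentrated on 10 kDa filters into 1.2 M urea/borate with protease inhibitors. Preincubated 30 min at 37 °C with compound, then Amplex Red/HRP with 10 mM putrescine; fluorescence read every 2.5 min for 30 min.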
# Mus musculus [4] = experiment: Antifibrotic activity in CCl4-induced BALB/c mouse model of liver fibrosis assessed as reduction in liver fibrosis area at 2 mg/ml, po administered every 2 day for 6 weeks by alpha-SMA staining based microscopy; format: functional, organism-based; procedure, shortened: as §2
# [5] = Substrate activity at AOC4 in dog serum assessed as compound oxidation by measuring oxidative turnover at 30 uM measured for 40 mins by horseradish peroxidase-coupled amplex red reagent-based fluorometric assay relative to DMSO; format: ADME, cell-free, Canis lupus familiaris
# Procedure, shortened: (§3)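 Compound oxidation measured without substrate by peroxidase-coupled fluorometric read-out of resorufin formation over 40 min at 37 °C in HEPES buffer. Amplex Red 20 µM, HRP 4 U/ml, test compound at final 30 µM. Enzyme source was human recombinant SSAO or AOC4 from diluted dog serum. Benzylamine at 600 µM served as positive control. Signal is expressed relative to DMSO-only background, so a value near 1 means no turnover.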
# [6] = target: T2, Lysyl oxidase homolog 2 (Homo sapiens) (UniProt Q9Y4K0); experiment: Inhibition of recombinant human C-terminal His-tagged […] (1-774 residues) expressed in mouse myeloma cells assessed as recovery of enzyme activity at 10XIC50 preincubated with bound enzyme for 30 mins followed by drug wash-out and later incubated with putrescine substrate and measured after 30 mins by Amplex-Red oxidation assay; format: cell-based; set-up: scale not given: the % may be the effect or the level left
# T2 sequence (whole entry): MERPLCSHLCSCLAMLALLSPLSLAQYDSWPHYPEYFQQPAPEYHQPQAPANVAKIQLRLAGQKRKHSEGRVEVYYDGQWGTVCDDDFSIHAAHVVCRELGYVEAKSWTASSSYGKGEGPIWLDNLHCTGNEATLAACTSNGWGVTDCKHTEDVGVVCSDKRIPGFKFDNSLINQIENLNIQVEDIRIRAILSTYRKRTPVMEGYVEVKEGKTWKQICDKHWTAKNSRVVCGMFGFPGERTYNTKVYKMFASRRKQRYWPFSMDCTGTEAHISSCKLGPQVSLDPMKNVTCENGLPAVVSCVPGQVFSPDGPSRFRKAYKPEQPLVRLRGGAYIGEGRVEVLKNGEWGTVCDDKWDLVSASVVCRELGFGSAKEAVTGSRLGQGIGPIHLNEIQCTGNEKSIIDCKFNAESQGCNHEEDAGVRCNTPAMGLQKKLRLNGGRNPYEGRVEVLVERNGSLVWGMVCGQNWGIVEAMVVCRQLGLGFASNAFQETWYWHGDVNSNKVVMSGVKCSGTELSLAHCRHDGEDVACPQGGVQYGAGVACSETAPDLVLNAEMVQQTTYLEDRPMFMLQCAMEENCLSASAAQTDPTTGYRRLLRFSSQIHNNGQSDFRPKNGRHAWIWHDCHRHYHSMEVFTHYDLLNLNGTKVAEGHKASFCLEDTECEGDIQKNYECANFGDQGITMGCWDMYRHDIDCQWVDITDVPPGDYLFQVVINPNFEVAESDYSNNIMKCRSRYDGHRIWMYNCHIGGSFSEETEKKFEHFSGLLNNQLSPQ
# Lysyl oxidase homolog 2 [7] = target: T3, Lysyl oxidase homolog 2 (Homo sapiens, UniProt Q9Y4K0); experiment: Substrate activity at recombinant human C-terminal His-tagged […] (1-774 residues) expressed in mouse myeloma cells assessed as oxidative turnover at 30 uM measured after 30 mins by horseradish peroxidase-coupled amplex red reagent-based fluorescence assay relative to DMSO; format: ADME, cell-based; conditions: 0.5 h
# T3 sequence (Q9Y4K0 whole entry): T2 sequence (whole entry)
# Procedure, shortened: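 LOXL2 incubated with compound, no substrate present. Hydrogen peroxide generation read by Amplex Red/HRP fluorescence (ex 565, em 590 nm). Oxidative turnover at 30 min expressed relative to DMSO.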
# Lysyl oxidase homolog 2 [8] = target: T3, Lysyl oxidase homolog 2; experiment: Inhibition of recombinant human C-terminal His-tagged […] (1-774 residues) expressed in mouse myeloma cells using putrescine as substrate preincubated with enzyme for 30 mins followed by substrate addition and measured every 2.5 mins for 30 mins by Amplex-Red oxidation assay; conditions: read-out: pIC50 (converted)
# Procedure, shortened: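 LOXL2 enzyme preincubated with compound for 30 min at 37 °C, then Amplex Red (120 µM) / HRP (1.5 U/mL) mix containing 5 mM putrescine added. Buffer: 1.2 M urea, 50 mM sodium borate, pH 8.2. H2O2 fluorescence (ex 565/em 590) read every 2.5 min for 30 min at 37 °C; BAPN 100 µM as positive control; n≥2.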
# [9] = target: T4, Amine oxidase [copper-containing] 3 (Homo sapiens, UniProt Q16853); experiment: Substrate activity at recombinant human SSAO assessed as compound oxidation by measuring oxidative turnover at 30 uM measured for 40 mins by horseradish peroxidase-coupled amplex red reagent-based fluorometric assay relative to DMSO; format: ADME; procedure, shortened: as §3
# T4 sequence (Q16853 whole entry): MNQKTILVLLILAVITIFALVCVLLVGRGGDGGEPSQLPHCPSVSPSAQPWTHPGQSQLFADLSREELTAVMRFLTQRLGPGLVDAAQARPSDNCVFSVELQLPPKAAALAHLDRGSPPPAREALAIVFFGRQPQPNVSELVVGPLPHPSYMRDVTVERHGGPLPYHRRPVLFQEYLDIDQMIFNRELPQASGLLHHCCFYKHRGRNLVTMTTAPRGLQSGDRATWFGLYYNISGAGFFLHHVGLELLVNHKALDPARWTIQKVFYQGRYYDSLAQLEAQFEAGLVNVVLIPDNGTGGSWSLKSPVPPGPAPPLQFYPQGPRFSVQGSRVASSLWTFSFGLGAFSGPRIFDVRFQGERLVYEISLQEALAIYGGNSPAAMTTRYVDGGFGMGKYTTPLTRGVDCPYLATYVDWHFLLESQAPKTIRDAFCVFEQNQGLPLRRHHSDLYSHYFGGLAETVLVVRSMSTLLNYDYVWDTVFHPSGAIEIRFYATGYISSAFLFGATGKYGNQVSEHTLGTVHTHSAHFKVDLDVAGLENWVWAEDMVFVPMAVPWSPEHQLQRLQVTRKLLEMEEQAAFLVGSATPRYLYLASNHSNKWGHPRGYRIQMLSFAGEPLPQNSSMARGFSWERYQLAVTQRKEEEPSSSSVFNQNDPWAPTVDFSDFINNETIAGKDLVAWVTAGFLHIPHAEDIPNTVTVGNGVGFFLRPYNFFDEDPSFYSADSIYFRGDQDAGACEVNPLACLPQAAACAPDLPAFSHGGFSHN
fold change (FC) [5],Activity [6] [%],fold change (FC) (Lysyl oxidase homolog 2 [7]),IC50 (Lysyl oxidase homolog 2 [8]) [nM],fold change (FC) [9],SMILES,Activity (Mus musculus [1]),inhibition (Mus musculus [2]),Activity (Mus musculus [3]),IC50 (Protein-lysine 6-oxidase) [nM],inhibition (Mus musculus [4])
,,,,,N#CCCN,Toxic,inactive,Toxic,2000,Active
1.3,75,6,794,1,Cc1c(-c2cccc(S(=O)(=O)N(C)C)c2)c2cc(C(=O)O)ccc2n1C/C=C/CN.Cl,,,,3160,
